Measured values from publication PMC3182458 (Bioorganic & medicinal chemistry letters, 2008).
Several values for one entry are separate records, joined by “and”; a condition that tells them apart may be missing. Equal entries are not always repeated. Entries after “also recorded” stand apart in the source; their conditions may differ.

Experiments:
[1] = cited from earlier work
human mGluR4 = human mGluR4 (Homo sapiens, UniProt Q14833); type: cell-based
[2] = stability in fortified liver microsome preparations; type: in vitro ADME; conditions: after 90 minutes, fortified liver microsomes
rat mGluR5 = assay: calcium fluorescence counterscreen in rat mGluR5/HEK cells; type: cell-based
In short: (§1)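 Calcium mobilization in rat receptor lines: mGluR1/BHK plated at 20,000 cells/well, mGluR5/HEK at 15,000 cells/well, in DMEM with 10% dialyzed FBS and 20 mM HEPES. […] Test compound run as a 10-point curve from 30 µM final, 1:3 dilutions. Maximum fluorescence of the EC20 and EC80 peaks is expressed versus control.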

rat mGluR1 = rat mGluR1 (Rattus norvegicus, UniProt P23385); assay: calcium fluorescence counterscreen in rat mGluR1/BHK cells; type: cell-based
In short: as §1

Sequence of human mGluR4 (Q14833 33-912): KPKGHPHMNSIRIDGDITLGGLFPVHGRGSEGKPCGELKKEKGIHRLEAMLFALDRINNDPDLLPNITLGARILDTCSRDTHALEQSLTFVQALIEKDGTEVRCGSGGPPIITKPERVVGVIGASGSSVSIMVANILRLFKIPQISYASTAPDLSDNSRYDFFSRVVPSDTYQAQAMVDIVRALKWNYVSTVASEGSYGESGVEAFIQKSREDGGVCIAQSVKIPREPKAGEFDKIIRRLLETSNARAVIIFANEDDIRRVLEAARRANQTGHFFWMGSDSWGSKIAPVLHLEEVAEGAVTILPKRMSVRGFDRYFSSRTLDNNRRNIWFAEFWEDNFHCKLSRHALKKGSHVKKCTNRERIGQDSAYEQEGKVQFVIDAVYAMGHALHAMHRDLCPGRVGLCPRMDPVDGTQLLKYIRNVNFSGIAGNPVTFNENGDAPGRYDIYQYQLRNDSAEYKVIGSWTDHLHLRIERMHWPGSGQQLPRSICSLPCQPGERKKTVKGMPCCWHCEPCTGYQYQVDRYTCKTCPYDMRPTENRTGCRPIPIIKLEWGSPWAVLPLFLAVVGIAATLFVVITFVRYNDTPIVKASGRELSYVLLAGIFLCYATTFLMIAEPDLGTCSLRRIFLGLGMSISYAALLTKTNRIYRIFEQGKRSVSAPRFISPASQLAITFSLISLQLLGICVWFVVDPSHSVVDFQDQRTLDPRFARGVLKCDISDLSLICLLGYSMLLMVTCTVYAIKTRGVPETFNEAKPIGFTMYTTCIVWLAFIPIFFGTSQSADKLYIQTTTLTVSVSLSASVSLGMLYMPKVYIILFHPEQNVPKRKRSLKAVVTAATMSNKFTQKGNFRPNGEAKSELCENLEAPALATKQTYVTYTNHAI
Sequence of rat mGluR1 (P23385 19-1199): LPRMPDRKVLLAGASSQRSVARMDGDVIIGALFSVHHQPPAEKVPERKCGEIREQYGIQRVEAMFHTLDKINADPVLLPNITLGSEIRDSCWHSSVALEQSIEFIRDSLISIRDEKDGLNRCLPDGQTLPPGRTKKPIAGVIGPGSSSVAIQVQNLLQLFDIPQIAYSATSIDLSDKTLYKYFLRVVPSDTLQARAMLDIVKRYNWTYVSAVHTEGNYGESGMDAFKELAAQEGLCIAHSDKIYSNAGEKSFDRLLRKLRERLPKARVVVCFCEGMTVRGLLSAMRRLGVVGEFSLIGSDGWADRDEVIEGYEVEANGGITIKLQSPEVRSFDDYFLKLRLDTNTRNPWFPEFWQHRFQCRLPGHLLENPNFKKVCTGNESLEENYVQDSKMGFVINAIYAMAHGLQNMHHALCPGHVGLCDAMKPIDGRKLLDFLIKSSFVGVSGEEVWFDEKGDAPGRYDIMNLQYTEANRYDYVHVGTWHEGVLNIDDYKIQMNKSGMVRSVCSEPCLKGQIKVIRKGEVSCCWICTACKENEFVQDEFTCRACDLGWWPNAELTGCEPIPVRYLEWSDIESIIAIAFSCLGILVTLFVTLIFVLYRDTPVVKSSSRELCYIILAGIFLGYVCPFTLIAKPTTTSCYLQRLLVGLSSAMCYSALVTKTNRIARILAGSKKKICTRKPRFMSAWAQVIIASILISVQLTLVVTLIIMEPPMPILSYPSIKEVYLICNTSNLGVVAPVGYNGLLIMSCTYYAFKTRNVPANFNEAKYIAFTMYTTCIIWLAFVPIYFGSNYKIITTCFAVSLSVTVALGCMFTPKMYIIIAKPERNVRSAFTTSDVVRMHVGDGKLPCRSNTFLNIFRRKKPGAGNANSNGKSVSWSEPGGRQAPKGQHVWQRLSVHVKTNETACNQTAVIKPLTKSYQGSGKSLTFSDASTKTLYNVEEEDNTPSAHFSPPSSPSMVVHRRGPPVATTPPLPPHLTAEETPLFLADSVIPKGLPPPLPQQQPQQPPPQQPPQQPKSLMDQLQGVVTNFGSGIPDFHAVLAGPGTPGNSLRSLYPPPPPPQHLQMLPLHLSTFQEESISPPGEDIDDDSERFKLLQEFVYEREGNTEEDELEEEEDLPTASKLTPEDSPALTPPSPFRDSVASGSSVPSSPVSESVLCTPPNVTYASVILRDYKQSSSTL

Row | SMILES | brain penetration [1] | effect on the glutamate max (maximal response) (human mGluR4; compound at 30 µM) | EC50 (human mGluR4) | Fold shift (leftward shift of the glutamate response curve) (human mGluR4; compound at 30 µM, HTS stock of 7) | potentiation of an EC20 of glutamate in the HTS campaign (human mGluR4; mGluR4/Gqi5 CHO cells, HTS) | effect on mGluR4 in the absence of glutamate (human mGluR4; no glutamate) | parent compound remaining [2] | selectivity versus mGluR5 (rat mGluR5) | mode of action at mGluR1 (rat mGluR1) | CNS penetration [1]
1 | O=C(Nc1ccccc1)[C@]12C[C@H]1/C(=N\O)c1ccccc1O2 [(−)-PHCCC, reference compound] | limited brain penetration | elevation in the glutamate max; also recorded: increases maximal response | – | – | – | – | – | – | – | –
2 | Cc1ccc(-n2ncc3c(N4CCCC(C)C4)ncnc32)c(C)c1 (centres unmarked) [Compound 7, 1-(2,4-dimethylphenyl)-4-(3-methylpiperidin-1-yl)-1H-pyrazolo[3,4-d]pyrimidine] | – | no increase in the glutamate max | ~5 µM | 27.2(±8.5) fold and 27.2 fold | Concentration-dependent potentiation | does not activate mGluR4 | 9% | selective versus mGluR5 | full antagonist | –
3 | N[C@@H](CCP(=O)(O)O)C(=O)O [L-AP4, L-(+)-2-amino-4-phosphonobutryic acid] | – | – | – | – | – | – | – | – | – | limited CNS penetration
